Reference: ChEMBL document CHEMBL4715682, “Potent trifluoromethoxy, trifluoromethylsulfonyl, trifluoromethylthio and pentafluorosulfanyl containing (1,3,4-oxadiazol-2-yl)benzamides against drug-resistant Gram-positive bacteria” (RSC Med Chem, 2020)
Converted amounts (≈) assume the structure as drawn. The source made the active and inactive calls. No cut-off for these calls is given here.

Tests used:
[1] = test system: Staphylococcus aureus; test: Antibacterial activity against methicillin-resistant Staphylococcus aureus ATCC 33592 assessed as inhibition of visible bacterial growth incubated for 18 to 20 hrs by CLSI method; type: functional; conditions: time 18-20 hrs
Summary of the method: (§1)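 CLSI broth microdilution. Strains grown aerobically overnight on tryptic soy agar at 37 °C, adjusted to 0.5 McFarland and diluted in cation-adjusted Mueller–Hinton broth to about 5×10^5 CFU/mL. Compounds and control drugs serially diluted across the plate. Incubated aerobically at 37 °C for 18-20 h. MIC is the lowest concentration with no visible growth.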

[2] = test system: Staphylococcus aureus; test: Antibacterial activity against Staphylococcus aureus ATCC 25923 assessed as inhibition of visible bacterial growth incubated for 18 to 20 hrs by CLSI method; type: functional; conditions: time 18-20 hrs; summary of the method: as §1
[3] = test system: Staphylococcus aureus; test: Antibacterial activity against methicillin-resistant Staphylococcus aureus USA400 infected in mouse J774 cells assessed as log reduction in intracellular growth at 8 ug/ml incubated for 18 to 22 hrs; type: functional; conditions: dose 8 µg/ml; time 18-22 hrs
Summary of the method: (§2)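 J774 murine macrophages grown in DMEM with 10% FBS at 37 °C, 5% CO2. Cells infected with MRSA USA400 at MOI about 10:1 for 1 h, then washed with gentamicin to remove extracellular bacteria. Agents added at 8 or 16 μg/mL in triplicate, with DMSO vehicle control, for 24 h. Cells lysed with 0.1% Triton-X, lysates plated on tryptic soy agar, and CFU counted after 18-22 h at 37 °C. Analysed by two-way ANOVA with Dunnett's test.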

[4] = test system: Staphylococcus aureus; test: Antibacterial activity against methicillin-resistant Staphylococcus aureus NRS483 assessed as inhibition of visible bacterial growth incubated for 18 to 20 hrs by CLSI method; type: functional; conditions: time 18-20 hrs; summary of the method: as §1
[5] = test system: Caco-2; test: Cytotoxicity against human Caco2 cells assessed as reduction in cell viability at 128 ug/ml incubated for 2 hrs by MTS assay; type: cell-based; conditions: caco-2, 2 h, dose 128 µg/ml
[6] = test system: Listeria monocytogenes; test: Antibacterial activity against Listeria monocytogenes ATCC 19111 assessed as inhibition of visible bacterial growth incubated for 18 to 20 hrs by CLSI method; type: functional; conditions: time 18-20 hrs
Summary of the method: (§3)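 Broth microdilution per CLSI. Strains grown aerobically overnight on TSA at 37 °C, suspended to 0.5 McFarland, diluted in CAMHB to about 5×10^5 CFU/mL. Agents serially diluted across plate; aerobic incubation 37 °C for 18-20 h. MIC = lowest concentration completely preventing visible growth.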

[7] = test system: Staphylococcus aureus; test: Antibacterial activity against vancomycin-resistant Staphylococcus aureus 12 assessed as inhibition of visible bacterial growth incubated for 18 to 20 hrs by CLSI method; type: functional; conditions: time 18-20 hrs; summary of the method: as §1
[8] = test system: Staphylococcus aureus; test: Antibacterial activity against methicillin-sensitive Staphylococcus aureus NRS 107 assessed as inhibition of visible bacterial growth incubated for 18 to 20 hrs by CLSI method; type: functional; conditions: time 18-20 hrs; summary of the method: as §1
[9] = test system: Streptococcus pneumoniae; test: Antibacterial activity against […] Streptococcus pneumoniae ATCC 700677 assessed as inhibition of visible bacterial growth incubated for 18 to 20 hrs by CLSI method; type: functional; conditions: time 18-20 hrs; summary of the method: as §1
[10] = test system: Enterococcus faecalis; test: Antibacterial activity against vancomycin- resistant Enterococcus faecalis ATCC 51299 assessed as inhibition of visible bacterial growth incubated for 18 to 20 hrs by CLSI method; type: functional; conditions: time 18-20 hrs; summary of the method: as §1
[11] = test system: Staphylococcus aureus; test: Antibacterial activity against methicillin-resistant Staphylococcus aureus NRS382 assessed as inhibition of visible bacterial growth incubated for 18 to 20 hrs by CLSI method; type: functional; conditions: time 18-20 hrs; summary of the method: as §1
[12] = Hemolytic activity in human RBC at 128 ug/ml incubated for 60 mins relative to control; type: ADME, cell-based, Erythrocyte; conditions: red blood cells (erythrocytes), dose 128 µg/ml, read-out: Activity
Summary of the method: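 Single-donor human erythrocytes as a 5% v/v suspension in PBS. Compounds serially diluted in PBS, in triplicate, and incubated with RBCs at 37 °C for 60 min. PBS served as the negative control and Triton-X as the positive control. Samples spun at 4,000 rpm for 5 min and supernatant absorbance read at 540 nm. Percent hemolysis = 100×(sample−negative)/(positive−negative).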

[13] = test system: Staphylococcus aureus; test: Antibacterial activity against methicillin-sensitive Staphylococcus aureus ATCC 6538 assessed as inhibition of visible bacterial growth incubated for 18 to 20 hrs by CLSI method; type: functional; conditions: time 18-20 hrs; summary of the method: as §1
[14] = test system: Enterococcus faecalis; test: Antibacterial activity against vancomycin- resistant Enterococcus faecalis ATCC 700221 assessed as inhibition of visible bacterial growth incubated for 18 to 20 hrs by CLSI method; type: functional; conditions: time 18-20 hrs; summary of the method: as §1
[15] = test system: Staphylococcus aureus; test: Antibacterial activity against vancomycin-resistant Staphylococcus aureus 10 assessed as inhibition of visible bacterial growth incubated for 18 to 20 hrs by CLSI method; type: functional; conditions: time 18-20 hrs; summary of the method: as §1
[16] = test system: Staphylococcus aureus; test: Antibacterial activity against methicillin-resistant Staphylococcus aureus NRS386 assessed as inhibition of visible bacterial growth incubated for 18 to 20 hrs by CLSI method; type: functional; conditions: time 18-20 hrs; summary of the method: as §1
[17] = test system: Staphylococcus aureus; test: Antibacterial activity against methicillin-resistant Staphylococcus aureus NRS384 assessed as inhibition of visible bacterial growth incubated for 18 to 20 hrs by CLSI method; type: functional; conditions: time 18-20 hrs; summary of the method: as §1
[18] = test system: Staphylococcus aureus; test: Antibacterial activity against methicillin-resistant Staphylococcus aureus NRS387 assessed as inhibition of visible bacterial growth incubated for 18 to 20 hrs by CLSI method; type: functional; conditions: time 18-20 hrs; summary of the method: as §1
[19] = test system: Staphylococcus aureus; test: Antibacterial activity against methicillin-resistant Staphylococcus aureus NRS123 assessed as inhibition of visible bacterial growth incubated for 18 to 20 hrs by CLSI method; type: functional; conditions: time 18-20 hrs; summary of the method: as §1
[20] = test system: Staphylococcus aureus; test: Antibacterial activity against methicillin-resistant Staphylococcus aureus NRS385 assessed as inhibition of visible bacterial growth incubated for 18 to 20 hrs by CLSI method; type: functional; conditions: time 18-20 hrs; summary of the method: as §1
[21] = test system: Staphylococcus aureus; test: Antibacterial activity against methicillin-resistant Staphylococcus aureus USA400 infected in mouse J774 cells assessed as log reduction in intracellular growth at 16 ug/ml incubated for 18 to 22 hrs; type: functional; conditions: dose 16 µg/ml; time 18-22 hrs; summary of the method: as §2
[22] = test system: Pseudomonas aeruginosa; test: Antibacterial activity against Pseudomonas aeruginosa ATCC 27853 assessed as inhibition of visible bacterial growth at 16 ug/ml incubated for 18 to 20 hrs by CLSI method; type: functional, organism-based; conditions: dose 16.0 µg/ml, time 18-20 hrs; summary of the method: as §1
[23] = test system: J774; test: Cytotoxicity against mouse J774 cells assessed as reduction in cell viability at 32 ug/ml incubated for 24 hrs by MTS assay; type: cell-based; conditions: j774, 24 h, dose 32 µg/ml
[24] = test system: Staphylococcus aureus; test: Antibacterial activity against methicillin-resistant Staphylococcus aureus NRS 119 assessed as inhibition of visible bacterial growth incubated for 18 to 20 hrs by CLSI method; type: functional; conditions: time 18-20 hrs; summary of the method: as §1
[25] = test system: Staphylococcus aureus; test: Synergistic antibacterial activity against methicillin-resistant Staphylococcus aureus ATCC 33592 assessed as fractional inhibitory concentration index in presence of Vancomycin; type: functional
[26] = test system: Staphylococcus aureus; test: Antibacterial activity against methicillin-resistant Staphylococcus aureus NRS383 assessed as inhibition of visible bacterial growth incubated for 18 to 20 hrs by CLSI method; type: functional; conditions: time 18-20 hrs; summary of the method: as §1
[27] = test system: Streptococcus pneumoniae; test: Antibacterial activity against cephalosporin-resistant Streptococcus pneumoniae ATCC 51916 assessed as inhibition of visible bacterial growth incubated for 18 to 20 hrs by CLSI method; type: functional; conditions: time 18-20 hrs; summary of the method: as §1
[28] = test system: Acinetobacter baumannii; test: Antibacterial activity against Acinetobacter baumannii ATCC 19606 RW4 assessed as inhibition of visible bacterial growth at 16 ug/ml incubated for 18 to 20 hrs by CLSI method; type: functional, organism-based; conditions: ATCC 19606 = CIP 70.34 = JCM 6841 RW4, dose 16.0 µg/ml, time 18-20 hrs; summary of the method: as §1
[29] = test system: Escherichia coli; test: Antibacterial activity against Escherichia coli ATCC 25404 assessed as inhibition of visible bacterial growth at 16 ug/ml incubated for 18 to 20 hrs by CLSI method; type: functional, organism-based; conditions: B ATCC 25404, dose 16.0 µg/ml, time 18-20 hrs; summary of the method: as §1
[30] = test system: Staphylococcus aureus; test: Antibacterial activity against methicillin-resistant Staphylococcus aureus ATCC 33592 assessed as reduction in bacterial count at 3 x MIC incubated upto 24 hrs by time kill analysis; type: functional; conditions: time hrs <=24
Summary of the method: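 Time-kill assay. […] Samples taken at 0, 2, 4, 8, 12 and 24 h, serially diluted in PBS and plated on tryptic soy agar. Viable CFU/mL counted after 18-20 h at 37 °C.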

[31] = test system: Staphylococcus aureus; test: Synergistic antibacterial activity against methicillin-resistant Staphylococcus aureus ATCC 33592 assessed as fractional inhibitory concentration index in presence of linezolid by checkerboard assay; type: functional
[32] = test system: Staphylococcus aureus; test: Antibacterial activity against methicillin-resistant Staphylococcus aureus NRS484 assessed as inhibition of visible bacterial growth incubated for 18 to 20 hrs by CLSI method; type: functional; conditions: time 18-20 hrs; summary of the method: as §1
[33] = test system: Staphylococcus epidermidis; test: Antibacterial activity against Staphylococcus epidermidis NRS101 assessed as inhibition of visible bacterial growth incubated for 18 to 20 hrs by CLSI method; type: functional; conditions: time 18-20 hrs; summary of the method: as §3
[34] = test system: Staphylococcus aureus; test: Bactericidal activity against methicillin-resistant Staphylococcus aureus ATCC 33592 assessed as reduction in bacterial growth incubated for 18 hrs by CLSI method; type: functional
[35] = test system: Staphylococcus aureus; test: Synergistic antibacterial activity against methicillin-resistant Staphylococcus aureus ATCC 33592 assessed as fractional inhibitory concentration index in presence of methicillin by checkerboard assay; type: functional
[36] = test system: Staphylococcus aureus; test: Synergistic antibacterial activity against methicillin-resistant Staphylococcus aureus ATCC 33592 assessed as fractional inhibitory concentration index in presence of daptomycin by checkerboard assay; type: functional

O=C(Nc1nnc(-c2cccs2)o1)c1cc(C(F)(F)F)n[nH]1
MIC [1]: > 64 µg/mL | MIC [2]: > 64 µg/mL

O=C(Nc1nnc(-c2cccs2)o1)c1ccc(SC(F)(F)F)cc1
Activity [3]: 0.7 log10CFU/ml | MIC [4]: 0.5 µg/mL (≈ 1.35 µM) | Activity [5]: Non-Toxic | MIC [6]: 0.5 µg/mL (≈ 1.35 µM) | MIC [7]: 0.5 µg/mL (≈ 1.35 µM) | MIC [8]: 0.25 µg/mL (≈ 0.673 µM) | MIC [9]: 0.25 µg/mL (≈ 0.673 µM) | MIC [10]: 4 µg/mL (≈ 10.8 µM) | MIC [11]: 0.5 µg/mL (≈ 1.35 µM) | hemolysis at 1 h, 128 ug/ml [12]: 19% | MIC [13]: 0.5 µg/mL (≈ 1.35 µM) | MIC [14]: 4 µg/mL (≈ 10.8 µM) | MIC [15]: 0.5 µg/mL (≈ 1.35 µM) | MIC [16]: 0.5 µg/mL (≈ 1.35 µM) | MIC [17]: 0.5 µg/mL (≈ 1.35 µM) | MIC [18]: 0.125 µg/mL (≈ 0.337 µM) | MIC [1]: 0.5 µg/mL (≈ 1.35 µM) | MIC [19]: 0.5 µg/mL (≈ 1.35 µM) | MIC [20]: 2 µg/mL (≈ 5.39 µM) | Activity [21]: 0.9 log10CFU/ml | inhibition [22]: inactive | MIC [2]: 0.5 µg/mL (≈ 1.35 µM) | Activity [23]: Non-Toxic | MIC [24]: 0.5 µg/mL (≈ 1.35 µM) | fractional inhibitory concentration index (FICI) [25]: 1 | MIC [26]: 0.25 µg/mL (≈ 0.673 µM) | MIC [27]: 0.25 µg/mL (≈ 0.673 µM) | inhibition [28]: inactive | inhibition [29]: inactive | Activity [30]: 4.2 log10CFU/ml | fractional inhibitory concentration index (FICI) [31]: 0.0625 | MIC [32]: 0.5 µg/mL (≈ 1.35 µM) | MIC [33]: 0.25 µg/mL (≈ 0.673 µM) | MBC [34]: 1 µg/mL (≈ 2.69 µM) | fractional inhibitory concentration index (FICI) [35]: 0.5 | fractional inhibitory concentration index (FICI) [36]: 0.63

CSc1ccc(C(=O)Nc2nnc(-c3cccs3)o2)cc1
MIC [1]: 4 µg/mL (≈ 12.6 µM) | MIC [2]: 4 µg/mL (≈ 12.6 µM)
